Drawing on ChEMBL document CHEMBL2163252, “Azapeptide analogues of the growth hormone releasing peptide 6 as cluster of differentiation 36 receptor ligands with reduced affinity for the growth hormone secretagogue receptor 1a” (J Med Chem, 2012), this text covers IC50 and Activity for 17 compounds.

pIC50: −log10 of the molar value. Starred links: 1 amine or outer side, 2 acyl side, 3 side chain; linkers in the order of their positions; H or OH if unused. Non-standard residues stand in square brackets, D forms with d. Residues, ends and D or L forms follow the SMILES beside them. Haic = O=C1[C@@H](N[*:1])CCc2cccc3c2N1[C@H](C(=O)[*:2])C3; dTrp(2-Me) = Cc1[nH]c2ccccc2c1C[C@@H](N)C(=O)O; azaTyr = O=C(N(Cc1ccc(O)cc1)N[*:1])[*:2]; azaPhe = O=C(N(Cc1ccccc1)N[*:1])[*:2]; azaLeu = CC(C)CN(N[*:1])C(=O)[*:2]; azaGly = NNC(=O)O

In one assay the target is Platelet glycoprotein 4 (Rattus norvegicus, UniProt Q07969). As to the kind of experiment: Displacement of photoactivatable [125I]-Tyr-Bpa-Ala-Hexarelin from CD36 in Sprague-Dawley rat cardiac membranes incubated for 60 mins by densitometry. Format: cell membranes, Membrane.
Chain of Platelet glycoprotein 4 (Q07969 whole entry): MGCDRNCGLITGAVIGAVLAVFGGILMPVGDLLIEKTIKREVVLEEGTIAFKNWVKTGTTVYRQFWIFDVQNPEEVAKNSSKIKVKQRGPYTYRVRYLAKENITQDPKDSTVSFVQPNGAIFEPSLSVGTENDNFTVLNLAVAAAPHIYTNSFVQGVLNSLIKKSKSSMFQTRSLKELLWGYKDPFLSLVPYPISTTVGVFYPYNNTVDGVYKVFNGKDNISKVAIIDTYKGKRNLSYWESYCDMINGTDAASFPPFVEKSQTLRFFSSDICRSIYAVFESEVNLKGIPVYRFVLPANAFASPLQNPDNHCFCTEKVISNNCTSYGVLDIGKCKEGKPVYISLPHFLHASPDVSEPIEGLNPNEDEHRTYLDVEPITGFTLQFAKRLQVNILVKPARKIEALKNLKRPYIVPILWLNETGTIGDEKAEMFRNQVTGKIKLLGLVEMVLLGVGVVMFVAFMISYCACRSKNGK
The nature of assay [1]: Antiangiogenic effect in […] mouse microvascular choroid explants assessed as choroid sprouting at 10^-7 M after 4 days (reference value: 53%). Type of assay: functional.
The target in assay [2] is Growth hormone secretagogue receptor type 1 (Homo sapiens, UniProt Q92847). In words: Displacement of [125I]ghrelin expressed in LLC-PK1 cells incubated for 1 hr by gamma counting method. Type of assay: cell-based. The essentials:
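Membranes from LLC-PK1 cells transiently transfected with GHS-R1a (CaPO₄; harvested 24 h later; freeze/thaw lysis, 10000g), 10 μg protein/tube. Incubated with ¹²⁵I-ghrelin (40,000 cpm) and competitor 10⁻¹² to 10⁻⁵ M, 1 h at RT, in Tris/MgCl₂/EDTA/bacitracin buffer pH 7.3. Nonspecific binding set with 10⁻⁵ M competitor. Bound separated by filtration on PEI-soaked GF/C filters, gamma counted.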
Background: Loss of bound radioactivity is the signal in a displacement assay; it reports binding, not function.

Chain of Growth hormone secretagogue receptor type 1 (Q92847 whole entry): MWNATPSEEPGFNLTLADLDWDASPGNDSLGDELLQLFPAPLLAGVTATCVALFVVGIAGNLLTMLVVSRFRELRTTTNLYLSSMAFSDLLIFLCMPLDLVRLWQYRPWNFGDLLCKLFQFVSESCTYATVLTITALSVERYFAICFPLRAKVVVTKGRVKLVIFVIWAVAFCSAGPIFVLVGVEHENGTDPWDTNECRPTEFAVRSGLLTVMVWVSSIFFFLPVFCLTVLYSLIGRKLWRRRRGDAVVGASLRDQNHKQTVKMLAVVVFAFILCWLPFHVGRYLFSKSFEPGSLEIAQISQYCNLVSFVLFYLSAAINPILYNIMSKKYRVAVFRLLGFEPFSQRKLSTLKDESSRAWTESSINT

Regarding `C[C@H](N)C(=O)N[C@H](Cc1c[nH]c2ccccc12)C(=O)NNC(=O)N[C@@H](Cc1c[nH]c2ccccc12)C(=O)N[C@H](Cc1ccccc1)C(=O)N[C@@H](CCCCN)C(N)=O` (H-A[dW][azaGly]W[dF]K-NH2), at Platelet glycoprotein 4, the pIC50 (in general, the IC50 on a negative log10 scale, so that one unit is a factor of ten) was 5.22. In assay [1], the Activity is recorded as 72%.

As for `C[C@H](NC(=O)[C@@H](Cc1c[nH]c2ccccc12)NC(=O)[C@@H](N)Cc1cnc[nH]1)C(=O)NN(Cc1ccc(O)cc1)C(=O)N[C@H](Cc1ccccc1)C(=O)N[C@@H](CCCCN)C(N)=O` (H-H[dW]A[azaTyr][dF]K-NH2), the Activity in assay [1] is 17%.

For the compound `CC(C)CN(NC(=O)[C@@H](Cc1c[nH]c2ccccc12)NC(=O)[C@@H](N)Cc1cnc[nH]1)C(=O)N[C@@H](Cc1c[nH]c2ccccc12)C(=O)N[C@H](Cc1ccccc1)C(=O)N[C@@H](C)C(N)=O` (H-H[dW][azaLeu]W[dF]A-NH2), on Platelet glycoprotein 4, the negative-log IC50 (pIC50) is 5.12. Besides, the Activity in assay [1] is 25%.

In the case of `C[C@H](N)C(=O)NN(Cc1ccccc1)C(=O)N[C@@H](C)C(=O)N[C@@H](Cc1c[nH]c2ccccc12)C(=O)N[C@H](Cc1ccccc1)C(=O)N[C@@H](CCCCN)C(N)=O` (H-A[azaPhe]AW[dF]K-NH2), the pIC50 at Platelet glycoprotein 4 was 4.37; in assay [2] it was < 5.00. Moreover, the Activity in assay [1] came to 28%.

Regarding `C[C@H](N)C(=O)N[C@H](Cc1c[nH]c2ccccc12)C(=O)N[C@@H](C)C(=O)NN(Cc1ccccc1)C(=O)N[C@H](Cc1ccccc1)C(=O)N[C@@H](CCCCN)C(N)=O` (H-A[dW]A[azaPhe][dF]K-NH2), the results for the negative-log IC50 (pIC50) (at Platelet glycoprotein 4; in assay [2]) were 5.12 and < 5.00, respectively. In assay [1], the Activity is given as 105%.

Turning to `C[C@H](NC(=O)[C@@H](Cc1c[nH]c2ccccc12)NC(=O)[C@@H](N)Cc1cnc[nH]1)C(=O)NN(Cc1ccccc1)C(=O)N[C@H](C)C(=O)N[C@@H](CCCCN)C(N)=O` (H-H[dW]A[azaPhe][dA]K-NH2), the pIC50 (on Platelet glycoprotein 4; in assay [2]) was < 5.00 each time.

As to `C[C@@H](NC(=O)[C@H](Cc1c[nH]c2ccccc12)NC(=O)NNC(=O)[C@@H](Cc1c[nH]c2ccccc12)NC(=O)[C@@H](N)Cc1cnc[nH]1)C(=O)N[C@@H](CCCCN)C(N)=O` (H-H[dW][azaGly]W[dA]K-NH2), the pIC50 (on Platelet glycoprotein 4; in assay [2]) was < 5.00 each time.

In the case of `CC(C)CN(NC(=O)[C@@H](Cc1c[nH]c2ccccc12)NC(=O)CN)C(=O)N[C@@H](Cc1c[nH]c2ccccc12)C(=O)N[C@H](Cc1ccccc1)C(=O)N[C@@H](CCCCN)C(N)=O`, the pIC50 on Platelet glycoprotein 4 was 4.98; in assay [2], 5.27.

With `C[C@H](NC(=O)[C@@H](Cc1ccccc1)NC(=O)[C@H](Cc1c[nH]c2ccccc12)NC(=O)[C@H](C)NC(=O)N(Cc1ccc(O)cc1)NC(=O)[C@@H](N)Cc1cnc[nH]1)C(N)=O` (H-H[azaTyr]AW[dF]A-NH2), the pIC50 (on Platelet glycoprotein 4; in assay [2]) was < 5.00 in each case.

`CC(C)CN(NC(=O)[C@H](N)Cc1c[nH]c2ccccc12)C(=O)N[C@@H](Cc1c[nH]c2ccccc12)C(N)=O`: the pIC50 (on Platelet glycoprotein 4; in assay [2]) was < 5.00 throughout. Besides, the Activity in assay [1] is recorded as 47%.

As for `C[C@H](NC(=O)N(Cc1ccccc1)NC(=O)C(N)Cc1cnc[nH]1)C(=O)N[C@@H](Cc1c[nH]c2ccccc12)C(=O)N[C@H](Cc1ccccc1)C(=O)N[C@@H](CCCCN)C(N)=O` (some centres not stated), the negative logarithm of the IC50 (pIC50) on Platelet glycoprotein 4 was 4.14; in assay [2], 4.79.

As for `NCCCC[C@H](NC(=O)[C@@H](Cc1ccccc1)NC(=O)[C@@H]1CCCN1C(=O)NNC(=O)[C@@H](Cc1c[nH]c2ccccc12)NC(=O)[C@@H](N)Cc1cnc[nH]1)C(N)=O`, the pIC50 (at Platelet glycoprotein 4; in assay [2]) was < 5.00 throughout.

In the case of `Cc1[nH]c2ccccc2c1C[C@@H](NC(=O)[C@@H]1Cc2cccc3c2N1C(=O)[C@@H](N)CC3)C(=O)N[C@H](CCCCN)C(=O)N[C@@H](Cc1c[nH]c2ccccc12)C(=O)N[C@H](Cc1ccccc1)C(=O)N[C@@H](CCCCN)C(N)=O` (Haic-[dTrp(2-Me)][dK]W[dF]K-NH2), the pIC50 on Platelet glycoprotein 4 is 5.95; in assay [2] it was 6.12. Further, in assay [1], the Activity is on record as 3%.

With `CC(C)CN(NC(=O)[C@@H](Cc1c[nH]c2ccccc12)NC(=O)[C@@H](N)Cc1cnc[nH]1)C(=O)N[C@@H](C)C(=O)N[C@H](Cc1ccccc1)C(=O)N[C@@H](CCCCN)C(N)=O` (H-H[dW][azaLeu]A[dF]K-NH2), the pIC50 at Platelet glycoprotein 4 was 4.59; in assay [2] it was < 5.00.

For `CCC(=O)N[C@H](Cc1c[nH]c2ccccc12)C(=O)NN(CC(C)C)C(=O)N[C@@H](Cc1c[nH]c2ccccc12)C(=O)N[C@H](Cc1ccccc1)C(=O)N[C@@H](CCCCN)C(N)=O`, the pIC50 was < 5.00 at Platelet glycoprotein 4 and 5.41 in assay [2].

Take `C[C@@H](NC(=O)[C@@H](N)Cc1cnc[nH]1)C(=O)NNC(=O)N[C@@H](Cc1c[nH]c2ccccc12)C(=O)N[C@H](Cc1ccccc1)C(=O)N[C@@H](CCCCN)C(N)=O` (H-H[dA][azaGly]W[dF]K-NH2): the pIC50 (on Platelet glycoprotein 4; in assay [2]) was < 5.00 throughout.

Take `CC(C)CN(NC(=O)[C@@H](Cc1c[nH]c2ccccc12)NC(=O)[C@@H](N)Cc1cnc[nH]1)C(=O)N[C@@H](Cc1c[nH]c2ccccc12)C(N)=O`: the pIC50 is < 5.00 on Platelet glycoprotein 4 and 4.07 in assay [2].
